This is a sample that favours compounds with a hit; in the whole collection about 7.1% have one here.
Cav32 inh: inhibitors of human Cav3.2 T-type calcium channel | AID 449739 | 4% of 100,000 active | Cav3.2-expressing cells, Fluo-4 calcium fluorescence FDSS; active compounds read low | B-score at 10 µM;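 active = single-dose well whose peak fluorescence ratio is a statistical outlier from its plate by either plate-standardised score or position-corrected B-score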
H69AR growth 86K: blocks growth of human H69AR lung tumor cells | H69AR lung tumor viability, ATP luminescence, 72 h; active compounds read low | viability, % at 10 µM | 6% of 85,000 active | AID 598;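 active = viability at or below 40%; inactive = viability above 40%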;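 note: multidrug resistant small cell line overexpressing MRP-1 efflux transporter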
PTEN del growth: PTEN-deleted cell growth suppression. HCT116 PTEN-null viability, CellTiter-Glo, 60 h; active compounds read low. viability, % at 10 µM. 1.2% of 140,000 active. AID 827;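 active = viability at or below a set limit, 4 SD under the median of all tested compounds, cut at about 3.7% in these data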;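 note: PTEN knockout HCT116 line with beta catenin targeted HCT116 as companion control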
HUVEC inhibit: blocks proliferation of human endothelial cells; HUVEC proliferation, CellTiter-Glo luminescence, 72 h; active compounds read low; 1.1% of 86,000 active; viability, % at 10 µM (by protocol);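 active = viability at or below 30%; inactive = viability above 30%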
Fibroblast inh: blocks proliferation of human lung fibroblasts; LL 47 human lung fibroblast viability, ATP luminescence; active compounds read low; viability, % at 10 µM; 1.1% of 85,000 active; AID 719;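 active = viability at or below 50% in the single dose screen; inactive = viability above 50%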;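 note: compound exposure lasted 72 h before the ATP readout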
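Test system: LL 47 human lung fibroblasts / Incubation: 72 h compound exposure at 37 °C after overnight plating / Technique: luminescent ATP detection, CellTiter-Glo / Compound dosing: 0.1% DMSO in all compound wells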
bCat KO growth: beta-catenin-lacking colon tumor cell growth suppression; AID 818; HCT116 beta-catenin knockout viability, CellTiter-Glo, 60 h; active compounds read low; viability, % at 10 µM; 1.5% of 140,000 active;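 active = viability at or under a set limit, the compound median less 4 SD, cut at about 6% in these data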
A number is an active result; i = inactive; nt = not tested or not shown.

SMILES	Cav32 inh	H69AR growth 86K	PTEN del growth	HUVEC inhibit	Fibroblast inh	bCat KO growth
Cc1ccc(C(C(=O)NC2CCCCC2)N(Cc2ccco2)C(=O)Cn2cnc3ccccc32)cc1 (stereo not drawn)	-5.1	i	i	i	i	i
COC(=O)c1ccc(Oc2nc(N3CCCCC3)nc(N3CCOCC3)n2)cc1	-4.3	i	i	i	i	i
COc1cc2c(=O)n(Cc3ccccc3)c(=O)n(CC(=O)NCC3CCCO3)c2cc1OC (stereo not drawn)	i	nt	i	nt	nt	i
COc1ccc(C(=O)/C=C/c2cn(CN3CCN(C)CC3)c3ccccc23)cc1	nt	22.1	i	i	i	i
CC(C)OC(=O)CSc1nnc(CNc2ccc(Cl)cc2)n1Cc1ccccc1	-6.67	i	i	i	i	i
NC(=O)CC(NC(=O)Cc1ccc(Br)cc1)c1ccc(NCc2ccc(F)cc2)c([N+](=O)[O-])c1 (stereo not drawn)	i	nt	nt	nt	nt	nt
C#CCN1C(=O)S/C(=C/C=C/c2ccc(N(C)C)cc2)C1=O	nt	nt	i	nt	nt	i
CC(=O)Nc1cccc(C(=O)/C=C/c2ccc(N(C)C)cc2)c1	nt	nt	i	nt	nt	i
N#CC(C#N)=C1C=CC=CN1/C(=C\c1ccco1)C(=O)c1ccc(Cl)cc1	nt	nt	2.2	nt	nt	2.4
CCN1CCCC1CNC(=O)c1nn(-c2ccc(C)cc2)c(=O)c2c1c1ccccc1n2C (stereo not drawn)	nt	i	nt	25	46	nt
O=C(COC(=O)C1CCN(S(=O)(=O)c2ccc3c(c2)OCCO3)CC1)Nc1cccc2ccccc12	nt	nt	i	nt	nt	i
COc1ccc(C(C)=O)c(Oc2nc(CN3CCOCC3)nc3scc(-c4cccs4)c23)c1	i	i	i	i	i	i
CCOC(=O)C1CCN(CC(O)COc2ccc(C(C)(C)C)cc2)CC1 (stereo not drawn)	i	i	i	i	i	i
CC(C)(C)C(=O)N1CCN(c2ccc(Cl)cc2[N+](=O)[O-])CC1	nt	nt	i	nt	nt	i
Cc1oc(-c2ccccc2)cc1C(=O)Nc1ccc(N(C)C)cc1	i	i	i	i	i	i
CCOC(=O)c1c(-c2cccc(C)c2)csc1NC(=O)C1CC=CCC1C(=O)O (stereo not drawn)	-8.85	nt	i	nt	nt	i
O=C(CN1CCc2ccccc2C1)Nc1ccc(Br)cc1	-4.1	i	i	i	i	i
COCCCN(C(=S)Nc1cc(C)cc(C)c1)C(C)c1ccncc1 (stereo not drawn)	nt	nt	i	nt	nt	i
Cc1ccc(C(=O)/C=C/C(=O)O)cc1	nt	nt	i	nt	nt	i
CN(C)S(=O)(=O)c1ccc(NC(=O)CNc2cc(S(=O)(=O)N3CCCC3)ccc2OCC(F)(F)F)cc1	nt	nt	i	nt	nt	i
c1ccc(-c2nc3cc4ccccc4cc3[nH]2)nc1	i	16	i	i	i	i
O=C(CCn1nc(-c2ccccc2)c2ccccc2c1=O)N1CCN(c2ccccc2)CC1	-5.27	i	i	i	i	i
CCC(C)[C@H](NC(=O)NC(C)C)C(=O)O (stereo partly drawn)	nt	nt	i	nt	nt	i
COC(=O)c1sccc1NC(=O)C1C2C=CC(O2)C1C(=O)O (stereo not drawn)	i	i	i	i	i	i
CC(=O)/C=C/c1ccc2ccccc2n1	i	0.8	1.2	30	7.4	1.5
SMILES	Cav32 inh	H69AR growth 86K	PTEN del growth	HUVEC inhibit	Fibroblast inh	bCat KO growth
CCn1ncc(C2=NOC(C(=O)NCc3ccccc3)C2)c1C (stereo not drawn)	i	26	i	i	49	i
CCCCOc1ccccc1NC(=O)CC1Nc2ccccc2NC1=O (stereo not drawn)	i	40	nt	i	i	nt
CC(=O)Nc1ccc(S(=O)(=O)N2CCN(c3cccc(C)c3C)CC2)cc1	i	36.6	i	i	i	i
[N-]=[N+]=NC1C[C@H](n2ccc(=O)[nH]c2=O)O[C@@H]1CO (stereo partly drawn)	i	nt	1.0	nt	nt	1.1
COc1ccc(S(=O)(=O)N2CCOCC2)cc1NC(=O)COC(=O)C1COc2ccccc2O1 (stereo not drawn)	nt	nt	i	nt	nt	i
Cc1cc(S(=O)(=O)Nc2ccc3ccccc3c2)c(C)s1	i	12	i	i	i	i
CCOC(=O)C1CCN(C(=O)Nc2ccc3nc(-c4ccco4)c(-c4ccco4)nc3c2)CC1	i	38	i	i	i	i
COc1ccc(NC(=O)C2CC(=O)N(C)C(=Nc3ccc4c(c3)OCO4)S2)cc1 (stereo not drawn)	i	30	i	i	i	i
CC1CCCC(C)N1C(=O)c1cc2ncc(CCCl)cn2n1 (stereo not drawn)	nt	nt	i	nt	nt	i
Cn1c(-c2cccc(Br)c2)cnc1NCc1cccnc1	i	i	i	i	i	i
CN1CCN(C2=Cc3ccccc3Sc3cc(F)ccc32)CC1	i	i	i	i	i	i
CC(Oc1ccc(-c2ccccc2)c(F)c1)c1ccn(S(=O)(=O)c2ccc(Cl)cc2)n1 (stereo not drawn)	-5.1	nt	i	nt	nt	i
O=C(Cc1cccs1)NCCn1ccc2ccccc21	i	i	i	i	i	i
CCOc1ccc(C(C)NC(=O)Nc2ccccc2C(=O)OC)cc1 (stereo not drawn)	i	i	i	i	i	i
CCN(CC)S(=O)(=O)c1cc(NC(=O)C(=O)c2c(-c3ccccc3)cc3ccccn23)ccc1C	-4.6	i	i	i	i	i
CCOC(=O)/C(=C/c1c2ccccc2cc2ccccc12)NC(=O)c1ccccc1	i	nt	i	nt	nt	i
CN=c1scc(C)n1/N=C/c1ccc2c(c1)OCO2	-4	i	i	i	i	i
COc1cccc(NC(=O)N(CCCN2CCOCC2)C(C)c2cc3cccc(OC)c3o2)c1 (stereo not drawn)	i	i	i	i	i	i
COc1ccc2cc(C(=O)NCc3ccco3)c(=Nc3ccc(C(=O)O)cc3)oc2c1	i	21	i	i	i	i
CCN(C(=O)c1cnc(N2CCN(c3ncccn3)CC2)c2ccccc12)c1cccc(Cl)c1	-6.6	20	i	i	i	4.0
Cc1cc(Nc2ccccc2)n(-c2nc3ccccc3[nH]2)n1	i	37	i	i	i	i
CC(C)(C)n1nnnc1C(c1cccnc1)N(Cc1ccccc1)Cc1cccs1 (stereo not drawn)	i	6.6	i	i	i	i
CCC(=O)OCCNc1cc(SCCC(=O)OC)c2nonc2c1[N+](=O)[O-]	nt	nt	i	nt	nt	i
O=C(c1ccc(C#CC2(O)CCCCC2)cc1)N1CCN(C(c2ccccc2)c2ccccc2)CC1	-5.1	34	i	i	i	i
N#CC1=C2SCN(Cc3ccco3)CN2C(=O)CC1c1ccccc1F (stereo not drawn)	i	40.0	i	i	i	i
SMILES	Cav32 inh	H69AR growth 86K	PTEN del growth	HUVEC inhibit	Fibroblast inh	bCat KO growth
CCCC(=O)Nc1ccccc1NC(=O)CN(C)S(=O)(=O)c1ccc(C)cc1	i	i	i	i	i	i
CCN(CC)C(=O)COc1ccc(C=O)cc1OC	nt	nt	i	nt	nt	i
CCNc1nc(NC(C)C)nc(N(C#N)CCOc2ccc(Cl)cc2Cl)n1	-9.4	22	i	i	i	i
O=C(c1ccc(F)cc1)C(CN1CCOCC1)c1ccccc1 (stereo not drawn)	i	i	1.6	i	25.3	1.6
Cc1c(Cl)cccc1NC(=O)c1ccc(-n2ccnc2)nc1	i	nt	i	nt	nt	i
COC(=O)c1sc2nc(-c3ccccc3)nc(N3CCN(C)CC3)c2c1C	i	i	i	i	i	i
Cc1ccccc1-c1nc(CN2CCC(C(=O)NC3CCN(Cc4ccccc4)CC3)CC2)c(C)o1	i	22	nt	9.9	i	nt
CC(C)CCn1c(Sc2nc3ccccc3o2)nc2c1c(=O)[nH]c(=O)n2C	nt	nt	3.4	nt	nt	5.4
